From ChEMBL document CHEMBL1268957, “Indapamide-like benzenesulfonamides as inhibitors of carbonic anhydrases I, II, VII, and XIII” (Bioorg Med Chem, 2010)

Key:
Carbonic anhydrase 1 [1] = target: T1, Carbonic anhydrase 1 (Homo sapiens, UniProt P00915); assay: Binding affinity to human recombinant carbonic anhydrase 1 by isothermal titration calorimetry assay
In short: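 Isothermal titration calorimetry of ligand binding to recombinant hCA at 37 °C in phosphate buffer with 50 mM NaCl, pH 7.0, final DMSO 0.5–2%. Heats of injection integrated against molar ratio to give the dissociation constant.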

Carbonic anhydrase 13 [2] = target: T2, Carbonic anhydrase 13 (Homo sapiens, UniProt Q8N1Q1); assay: Binding affinity to human recombinant carbonic anhydrase 13 by thermal shift assay
T2 sequence (Q8N1Q1 whole entry): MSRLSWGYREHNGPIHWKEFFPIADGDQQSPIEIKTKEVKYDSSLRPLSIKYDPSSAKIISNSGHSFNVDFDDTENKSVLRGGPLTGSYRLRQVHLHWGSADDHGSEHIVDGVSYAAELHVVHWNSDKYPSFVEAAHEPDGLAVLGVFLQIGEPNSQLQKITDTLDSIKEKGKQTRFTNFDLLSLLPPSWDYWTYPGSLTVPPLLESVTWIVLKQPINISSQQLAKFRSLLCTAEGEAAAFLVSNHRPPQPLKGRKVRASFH

Carbonic anhydrase 1 [3] = target: T1, Carbonic anhydrase 1; assay: Binding affinity to human recombinant carbonic anhydrase 1 by thermal shift assay
Carbonic anhydrase 2 [4] = target: T3, Carbonic anhydrase 2 (Homo sapiens, UniProt P00918); assay: Binding affinity to human recombinant carbonic anhydrase 2 by thermal shift assay
Carbonic anhydrase 13 [5] = target: T2, Carbonic anhydrase 13; assay: Binding affinity to human recombinant carbonic anhydrase 13 by isothermal titration calorimetry assay
Carbonic anhydrase 7 [6] = target: T4, Carbonic anhydrase 7 (Homo sapiens, UniProt P43166); assay: Binding affinity to human recombinant carbonic anhydrase 7 by thermal shift assay
T4 sequence (P43166 whole entry): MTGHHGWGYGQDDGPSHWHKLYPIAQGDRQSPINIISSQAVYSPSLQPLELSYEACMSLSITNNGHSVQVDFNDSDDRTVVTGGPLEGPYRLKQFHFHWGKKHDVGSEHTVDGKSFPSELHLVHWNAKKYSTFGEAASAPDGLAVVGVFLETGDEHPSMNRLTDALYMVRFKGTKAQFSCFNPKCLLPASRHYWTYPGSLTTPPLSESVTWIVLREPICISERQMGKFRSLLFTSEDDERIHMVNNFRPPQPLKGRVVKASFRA

Carbonic anhydrase 7 [7] = target: T4, Carbonic anhydrase 7; assay: Binding affinity to human recombinant carbonic anhydrase 7 by isothermal titration calorimetry assay
Carbonic anhydrase 2 [8] = target: T3, Carbonic anhydrase 2; assay: Binding affinity to human recombinant carbonic anhydrase 2 by isothermal titration calorimetry assay

T1 sequence (P00915 whole entry): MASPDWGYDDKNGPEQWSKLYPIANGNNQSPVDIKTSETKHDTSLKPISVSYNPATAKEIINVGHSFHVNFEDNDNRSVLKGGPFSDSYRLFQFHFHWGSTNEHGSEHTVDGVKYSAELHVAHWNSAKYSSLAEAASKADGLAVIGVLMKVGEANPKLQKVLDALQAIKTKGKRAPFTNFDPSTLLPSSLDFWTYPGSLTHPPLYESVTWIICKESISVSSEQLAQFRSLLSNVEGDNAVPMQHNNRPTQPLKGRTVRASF

| Kd (Carbonic anhydrase 1 [1]) [nM] | Kd (Carbonic anhydrase 13 [2]) [nM] | Kd (Carbonic anhydrase 1 [3]) [nM] | Kd (Carbonic anhydrase 2 [4]) [nM] | Kd (Carbonic anhydrase 13 [5]) [nM] | Kd (Carbonic anhydrase 7 [6]) [nM] | Kd (Carbonic anhydrase 7 [7]) [nM] | Kd (Carbonic anhydrase 2 [8]) [nM] | Structure (SMILES) |
| --- | --- | --- | --- | --- | --- | --- | --- | --- |
| 2200 | 100 | 3100 | 20 | 300 | 100 | 1100 | – | NS(=O)(=O)c1cc(C(=O)CSc2nc3cc4c(cc3[nH]2)OCCO4)ccc1Cl |
| – | – | – | 400 | – | – | – | – | CC(C)Cc1nc2ccccc2n1CC(=O)c1ccc(Cl)c(S(N)(=O)=O)c1 |
| – | 12500 | 40000 | 4200 | – | 10000 | – | – | NS(=O)(=O)c1cc(C(=O)Cn2c(CN3CCOCC3)nc3ccccc32)ccc1Cl |
| 1300 | 200 | 1000 | 100 | 100 | 30 | 100 | 100 | NS(=O)(=O)c1cc(C(=O)CSc2nc3ccccc3[nH]2)ccc1Cl |
| 1400 | 100 | 1300 | – | 200 | 100 | – | – | NS(=O)(=O)c1cc(C(=O)CSc2nc3ccc(Br)cc3[nH]2)ccc1Cl |
| – | 100 | 1300 | – | – | 100 | – | – | NS(=O)(=O)c1cc(C(=O)CSc2nc3c(cnc4ccccc43)[nH]2)ccc1Cl |
| – | 700 | – | – | – | – | – | – | NS(=O)(=O)c1cc(C(=O)Cn2cnc3ccccc32)ccc1Cl |
| – | 300 | – | – | – | – | – | – | NS(=O)(=O)c1cc(C(=O)Cn2c(CO)nc3ccccc32)ccc1Cl |
